mABHD4 FP: inhibits mouse alpha/beta hydrolase domain 4 | Q8VD66 | purified mABHD4, FP-Rh probe fluorescence polarization | inhibition, % at 8.92 µM | hit rate 0.54% among 370,000;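 active = inhibition exceeding the mean over every tested compound plus 3 SD, cut at about 30% in these data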;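 also: 0% = plate median of compound wells and 100% = S159A mutant with DMSO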
Target sequence (Q8VD66 whole entry, looked up, the tested form may be a part): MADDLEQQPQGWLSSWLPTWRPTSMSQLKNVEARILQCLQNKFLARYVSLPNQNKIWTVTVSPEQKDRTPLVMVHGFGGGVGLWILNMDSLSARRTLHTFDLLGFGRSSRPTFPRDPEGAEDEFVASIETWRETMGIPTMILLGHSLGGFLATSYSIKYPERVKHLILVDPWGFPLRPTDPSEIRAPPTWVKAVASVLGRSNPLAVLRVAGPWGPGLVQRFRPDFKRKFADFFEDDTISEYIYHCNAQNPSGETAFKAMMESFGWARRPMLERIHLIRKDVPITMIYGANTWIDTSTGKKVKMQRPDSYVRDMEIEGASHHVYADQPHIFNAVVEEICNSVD
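Test system: mABHD4 protein | Buffer or medium: HEPES pH 7.0 buffer, 150 mM NaCl, 0.01% Pluronic F-127 | Probe or stimulus: FP-Rh fluorescent activity-based probe, added after compound pre-incubation | Timing: Pre-incubation 45 min, probe exposure 60 min, at 25 °C | Technique: Fluorescence polarization, excitation 525 nm, emission 598 nm, BODIPY TMR filters | Repeats: Single well per compound (singlicate)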
DAGLB inhibitor: diacylglycerol lipase beta (human) inhibition. inhibition, % at 5.17 µM. hit rate 0.059% among 340,000. HEK293T DAGLB membrane lysate, EnzChek fluorogenic substrate; in the data active = inhibition above about 34%;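 also: 0% = enzyme with vehicle and 100% = wells lacking enzyme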
HTRA1 inh: HTRA1 (human) protease inhibition; Q92743; recombinant HTRA1, FP-rhodamine activity-based probe, fluorescence polarization; inhibition, % at 5.96 µM; hit rate 0.5% among 340,000; in the data active = inhibition above about 36%;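 also: 0% = enzyme with DMSO and 100% = wells lacking enzyme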
TCR CD3 inh: inhibitors of human TCR-CD3 interaction; inhibition, % at 9.4 µM; TAMRA-labeled TCR probe fluorescence, biochemical; hit rate 0.37% among 360,000; AID 651800;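 also: recombinant mutant TCR 2C K166C tagged with TAMRA read by polarization; 0% = receptor in buffer alone and 100% = receptor with positive control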
SIAE inh: human SIAE inhibition, primary screen | SIAE FP-Rh probe binding, fluorescence polarization | inhibition, % at 9.66 µM | hit rate 0.69% among 370,000 | AID 1053197;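 active = inhibition above a cutoff: mean of compounds within the control limits plus 3 SD of those, cut at about 17% in these data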;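 also: 0% = plate median of compound wells and 100% = probe without SIAE protein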
HTRA1 inh conf: confirmation of human HTRA1 inhibitors; shares compounds with HTRA1 inh; recombinant HTRA1, FP-rhodamine activity-based probe, fluorescence polarization; inhibition, % at 5.96 µM; hit rate 66% among 1,600; AID 540248;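 active = mean inhibition over three repeats above a set limit taken from the earlier primary screen, cut at about 37% in these data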;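 also: 0% = HTRA1 with DMSO and 100% = wells lacking HTRA1; inhibitors block probe binding so polarization drops and inhibition rises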
BSA probe FL: BSA probe counter-screen for TCR-CD3 inhibitors. inhibition, % at 9.4 µM. TAMRA-labeled BSA probe fluorescence counterscreen. shares compounds with TCR CD3 inh. AID 652035. hit rate 10% among 1,200; in the data active = inhibition above about 23%;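 also: 0% = buffer low control and 100% = reference high control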
TCR-CD3 conf: confirmation of human TCR-CD3 interaction inhibitors; hit rate 48% among 1,200; AID 652036; inhibition, % at 9.4 µM; shares compounds with TCR CD3 inh; TAMRA-labeled TCR probe fluorescence binding assay
ABHD4 confirm: confirmation of mouse ABHD4 inhibitors; inhibition, % at 8.92 µM; purified mABHD4, FP-Rh probe fluorescence polarization; hit rate 55% among 1,800; AID 720658; shares compounds with mABHD4 FP;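 active = mean inhibition across replicates above the hit cutoff set in the primary screen, cut at about 30% in these data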;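 also: 0% = wild-type ABHD4 with DMSO and 100% = catalytically dead S159A mutant with DMSO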
SIAE confirm: confirmation of human SIAE inhibitors | hit rate 13% among 2,300 | shares compounds with SIAE inh | inhibition, % at 9.66 µM | SIAE FP-Rh activity-based probe, fluorescence polarization | AID 1117263;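 active = mean inhibition of the replicates above the hit cutoff set in the primary screen, cut at about 17% in these data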;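 also: 0% = SIAE with DMSO and probe and 100% = probe without SIAE; inhibitors lower polarization as more probe stays unbound to SIAE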
* = called active by the depositor; i = inactive; x = not tested or not shown; + = active, no number; ! = a repeat was not active. A selection: hits, their analogues and other compounds. The true share with any hit is near 1.6%. Rule as the data show it, unless noted: active = inhibition above about 19%; inactive = the rest.

SMILES	mABHD4 FP	DAGLB inhibitor	HTRA1 inh	TCR CD3 inh	SIAE inh	HTRA1 inh conf	ABHD4 confirm	others
Nc1cc(N)cc(-c2nc3ccccc3[nH]2)c1	12.2	4.1	46.8*	-7.6	31.2*	20.9	x	SIAE confirm=5.3
Nc1[nH]n2c(=O)cc(-c3ccccc3)nc2c1N=Nc1ccccc1	8.2	5.2	6.2	-7.7	-1.0	x	x
Brc1ccc(N2O[C@H]3C=C[C@@H]2C3)nc1	11.4	x	x	9.1	10.8	x	x
Cn1c2ccccc2c2ccc3c(c21)C(=O)C=CC3=O	42.0*	10.0	40.2*	8.4	-2.1	63.1*	72.0*
CCCC1CCC2(CCCN2CCOC(=O)Nc2ccc(OC)cc2)CC1 (stereo not drawn)	12.0	x	x	x	4.6	x	x
O=C1C(NS(=O)(=O)c2ccc(Br)cc2)=C(N2CCCCC2)C(=O)c2ccccc21	13.2	21.1	15.4	-2.1	6.5	x	x
CCc1ccc(/C=C/C(=O)c2cc(Br)ccc(=O)c2O)cc1	37.6*	16.9	67.4*	-6.6	12.6	66.0*	9.9
C=CCN1[C@H](C)[C@H](c2ccccc2)Oc2cc(Br)ccc2S1(=O)=O	-7.9	x	x	-2.1	-4.0	x	x
CN(C)c1ccc(N=Nc2ccc3ncccc3c2)cc1	7.0	32.4	12.8	3.7	-1.0	x	x
O=C1NCCCc2c1oc1ccc(O)cc21	-5.4	0.1	-3.2	-2.1	5.1	x	x
CCCc1ccc(Oc2cn[nH]c2-c2ccc(O)cc2O)cc1	-4.0	0.5	16.4	-3.5	8.5	x	x
Cc1cc(O)ccc1N=Cc1c(C(F)(F)F)[nH][nH]c1=O	108.7*	-0.9	103.8*	83.6*	73.2*	4.6	11.5	BSA probe FL=29.5*;TCR-CD3 conf=13.8;SIAE confirm=3.2
C[C@H]1COC2=C1C(=O)C(=O)c1c2ccc2c1CCCC2(C)C	x	10.0	24.0	x	x	x	x
Cc1c2cc(O)c(=O)cc-2oc2cc(O)c(O)cc12	35.0*	1.8	49.4*	183.8*	56.1*	125.2*	x	BSA probe FL=+;TCR-CD3 conf=+;SIAE confirm=103.7*
O=S(=O)(c1ccc(F)cc1)N1CN(Cc2ccco2)c2nc3ccccc3nc21	45.5*	2.7	45.9*	45.7*	33.6*	1.0	-11.1	BSA probe FL=8.7;TCR-CD3 conf=8.6;SIAE confirm=-1.7
Cc1ccc(S(=O)(=O)Nc2nc3ccccc3nc2NCc2ccco2)cc1	54.8*	-0.8	43.4*	67.0*	22.8*	-5.9	-4.9	BSA probe FL=-2.2;TCR-CD3 conf=3.0;SIAE confirm=1.6
O=C(N/N=C/c1c(O)ccc2ccccc12)c1ccc(CO)nc1	23.1	1.6	48.4*	33.9*	34.7*	46.0*	x	BSA probe FL=-15.6;TCR-CD3 conf=25.0*;SIAE confirm=11.8
CCCCCCCCCCCCCCC(O)C[N+](C)(CCO)CCO (stereo not drawn)	44.9*	3.4	54.4*	-0.1	-6.8	54.8*	48.1*
Cc1cc(N(C)C)ccc1N=Nc1ccc2ncccc2c1	45.0*	33.6	37.0*	-2.0	3.3	37.2*	53.9*
CCCCCC(=O)NC1CCCCN(Cc2cccc(Cl)c2)C1=O (stereo not drawn)	3.3	x	x	x	5.6	x	x
CC(=O)C1=C(C)N(Cc2ccc(F)cc2)C(=S)NC1c1ccc(Br)cc1 (stereo not drawn)	-8.4	x	x	6.4	0.2	x	x
COC(=O)[C@]1(Cc2ccccc2)NC=C(C(=O)c2ccccc2)[C@@H]1c1cccs1	5.2	x	x	-2.1	1.5	x	x
COc1ccccc1N1CCN(Cc2cc(Br)c(O)c3ncccc23)CC1	22.0	5.3	55.4*	3.2	28.8*	82.4*	x	SIAE confirm=22.3*
O=C1c2ccccc2C(=O)c2c(Nc3ccc(CCO)cc3)ccc(O)c21	48.3*	27.9	53.3*	0.2	12.0	80.5*	75.5*
Cc1ccc(C(=O)O)cc1S(=O)(=O)N1CCCC1	-12.2	-3.1	8.8	-7.8	-2.2	x	x
SMILES	mABHD4 FP	DAGLB inhibitor	HTRA1 inh	TCR CD3 inh	SIAE inh	HTRA1 inh conf	ABHD4 confirm	others
Cc1ccc(C(C)C)c(OCc2ccc(C(=O)N/N=C/c3ccc(O)c(O)c3)cc2)c1	18.1	6.7	63.2*	-0.8	25.8*	55.9*	x	SIAE confirm=-14.0
N#CC(C#N)=C1C=C2C=C(N3CCCCCC3)CCC2CC1 (stereo not drawn)	-9.8	i	52.4*	29.2*	28.1*	34.7	x	BSA probe FL=20.3;TCR-CD3 conf=13.6;SIAE confirm=21.5*
CC(=O)Nc1ccc(C(=O)N/N=C/c2ccccc2OCc2ccccc2)cc1	-45.6	1.9	-53.2	6.4	-44.3	x	x
S=C(Nc1ccc(N2CCOCC2)cc1)Nc1ccc2nc(-c3ccco3)c(-c3ccco3)nc2c1	37.7*	7.7	47.7*	8.9	20.5*	31.8	42.5*	SIAE confirm=4.7
COC(=O)C[C@@H]1CC[C@H]2[C@H](COc3ccc(NC(=O)Nc4ccc(Cl)cc4)cc3C(=O)N2C)O1	-2.2	x	x	x	3.8	x	x
CN(Cc1ccco1)C(=O)CN1C(=O)C2(OCCCO2)c2ccccc21	-1.4	x	x	x	5.6	x	x
CCn1c(COc2ccccc2)nnc1SCC(=O)Nc1ccc(Oc2ccccc2)cc1	-5.4	x	x	x	-6.5	x	x
C=CCn1cc(/C=N/Nc2nc3ccccc3[nH]2)c2ccccc21	24.6	4.0	40.7*	-0.7	56.1*	42.5*	x	SIAE confirm=53.1*
C[n+]1c(-c2ccccc2)cc2c(=Cc3ccc([N+](=O)[O-])cc3)c3ccccc3n21	31.2*	5.1	80.0*	-5.2	4.4	24.7	37.9*
CC(=O)N1CCN(c2ccc(NCc3cccc4ccccc34)cc2)CC1	29.6*	2.6	36.8*	2.9	9.8	26.1	7.6
CCCCC(=Nc1ccc(N)cc1)C1=C(O)C(C(=O)OC)C(C)(C)CC1=O (stereo not drawn)	71.5*	2.0	63.9*	49.6*	44.4*	9.4	15.9	BSA probe FL=13.5;TCR-CD3 conf=9.4;SIAE confirm=7.6
Clc1ccc(C2Nc3cccc4cccc(c34)N2)c(Cl)c1	30.2*	5.0	54.4*	-2.9	20.3*	24.2	32.5*	SIAE confirm=6.1
CC(=O)c1sc(N/N=C\c2c(O)ccc3ccccc23)nc1C	31.1*	5.6	38.6*	7.4	13.9	43.6*	28.0
COc1ccc(NC(=O)Nc2ccc(F)cc2F)cc1	2.0	-4.2	5.8	5.0	2.0	x	x
Cc1cccc(/C=C/C(=O)c2cc(Br)ccc(=O)c2O)c1	35.7*	19.1	57.1*	0.5	8.6	59.0*	26.4

Source: PubChem BioAssay (The Scripps Research Institute Molecular Screening Center)
